Rows were chosen to be rich in hits. Some 3.7% of all compounds tested hit in one or more screens of this group.
core dimer inh = blocks dimerization of HCV core protein | TR-FRET GST/Flag-core106 dimerization, 1536-well | inhibition, % at 5 µM | hit rate 0.33% among 300,000 | AID 1899;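 active = inhibition above the mean of all tested compounds plus 3 SD, set per screening campaign, cut at about 45% in these data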
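Test system: GST/Flag-tagged HCV core106 proteins; Medium: KF-containing HEPES buffer, pH 7.45, DTT, CHAPS, BSA; Times: compound-protein-antibody incubation 4 h at 22.5 °C; Detection: TR-FRET 671 and 617 nm emission; Benchmarks: wells lacking GST-core106 and wells with excess unlabelled core106.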
HCV NS3 hel inh = blocks Hepatitis C virus NS3 helicase unwinding | NS3 helicase DNA unwinding, Cy5 molecular beacon fluorescence | inhibition, % at 10.9 µM | hit rate 0.56% among 290,000 | AID 1800;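 active = inhibition above the mean of all tested compounds plus 3 SD, set per campaign, cut at about 35% in these data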;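 also: 0% = DMSO wells and 100% = thioflavine S control wells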
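Assay system – hepatitis C virus NS3 helicase domain fragment enzyme · Buffer or medium – MOPS pH 6.5, MgCl2, DTT, Tween20, BSA · Reagent – Cy5/quencher beacon DNA duplex and ATP to start · Compound – single 10.9 µM dose · Timing – 1 h at 25 °C · Technique – Cy5 beacon fluorescence read at start and 1 h · Measure – % inhibition of unwinding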
TAAR1 ag = agonists of human TAAR1; activation, % at 3 µM; CHO RD-HGA16 TAAR1, Fluo-8 calcium fluorescence; vehicle wells 0%, saturating PEA agonist 100%; hit rate 0.99% among 360,000;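 active = activation above the mean activation of all test compounds in the run plus 3 SD, cut at about 38% in these data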
Target sequence (Q96RJ0 whole entry, looked up): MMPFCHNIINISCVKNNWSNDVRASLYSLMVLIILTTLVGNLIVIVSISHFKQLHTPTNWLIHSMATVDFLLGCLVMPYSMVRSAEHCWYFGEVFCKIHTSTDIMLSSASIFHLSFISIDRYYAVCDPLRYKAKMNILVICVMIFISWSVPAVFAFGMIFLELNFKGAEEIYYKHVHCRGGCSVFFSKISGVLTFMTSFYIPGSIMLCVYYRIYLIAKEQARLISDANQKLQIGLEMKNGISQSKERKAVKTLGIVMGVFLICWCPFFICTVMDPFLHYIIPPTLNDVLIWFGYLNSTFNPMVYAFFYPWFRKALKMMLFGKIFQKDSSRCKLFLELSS
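Benchmarks: low control DMSO, high control PEA (EC100); System: CHO RD-HGA16 cells carrying human TAAR1 plus Gα16; Detection: Fluo-8 fluorescence, 5 s baseline then 140 s kinetic read; Schedule: 17-24 h plating, Fluo-8 75 min 37 °C, 30 min RT; Read-out basis: % activation from peak over basal fluorescence ratio, DMSO-to-PEA scaled.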
TAAR1 antag = antagonists of human TAAR1. Q96RJ0. CHO RD-HGA16 TAAR1, Fluo-8 calcium fluorescence, antagonist. inhibition, % at 3 µM. hit rate 1.5% among 360,000. AID 624466;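 active = inhibition above a per-plate cutoff, the mean inhibition of test compounds on that plate plus 3 SD, cut at about 49% in these data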;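 also: 0% = DMSO plus EC80 beta-PEA response and 100% = DMSO alone without agonist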
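Assay system: CHO-derived RD-HGA16 cells stably expressing human TAAR1 plus Gα16. Timing: 140 s kinetic read after compound, 140 s after agonist. Technique: kinetic Fluo-8 calcium fluorescence measurement. Measure: % inhibition of agonist calcium response.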
rCAG RNA binder = binds r(CAG) RNA repeats; r(CAG) RNA repeat, TO-PRO-1 dye displacement fluorescence; inhibition, % at 3 µM; hit rate 1.3% among 370,000;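 active = inhibition above the plate cutoff, the mean of all test compounds on that plate plus 3 SD, cut at about 35% in these data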;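 also: 0% = DMSO alone and 100% = 100 µM mitoxantrone as full dye displacement; higher means more dye released from RNA so lower well fluorescence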
rCAG binder conf = r(CAG) RNA repeat binding, confirmation. AID 652065. shares compounds with rCAG RNA binder. inhibition, % at 3 µM. TO-PRO-1 dye displacement fluorescence. hit rate 70% among 4,300;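 active = inhibition above a per-plate cutoff, the mean inhibition of sample wells plus 3 SD, cut at about 35% in these data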;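 also: loss of TO-PRO-1 fluorescence as compound displaces dye from 1x1 AA loop RNA; 0% = DMSO only wells and 100% = 100 µM mitoxantrone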
DNA CAG counter = counter-screen for rCAG RNA binders: DNA CAG dye complex inhibitors. shares compounds with rCAG RNA binder. d(CAG) DNA oligo TO-PRO-1 dye displacement, fluorescence. inhibition, % at 3 µM. hit rate 94% among 4,300;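 active = inhibition above its plate's cutoff, the mean test-well inhibition plus 3 SD, cut at about 4.8% in these data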;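 also: 0% = DNA dye mix with DMSO and 100% = 100 µM mitoxantrone; hits displace the dye from DNA and so lower well fluorescence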
Active calls of the source: *; x = no result shown.

SMILES	core dimer inh	HCV NS3 hel inh	TAAR1 ag	TAAR1 antag	rCAG RNA binder	rCAG binder conf	DNA CAG counter
O=c1cc(-c2ccccc2Cl)oc2c([N+](=O)[O-])c(O)cc(O)c12	19	13	21	-5	51*	35*	12*
CCn1c(C)nc2cc(C(=O)NNC(=S)Nc3ccc(F)cc3)ccc21	-1	4	4	-39	1	x	x
Cc1ccc(S(=O)(=O)N2CCOCC2)cc1C(=O)Nc1ccc(S(=O)(=O)Nc2nccs2)cc1	0	6	0	-1	39*	26	12*
COc1ccc(CCn2c(C)cc(C(=O)COC(=O)c3cnc(C)cn3)c2C)cc1	3	x	7	6	-6	x	x
CC1(C)CC(=O)C2=C(C1)Nc1ccccc1NC2c1cccc(F)c1 (stereo not drawn)	x	20	1	4	1	x	x
COc1ccc(Cl)cc1NC(=O)C(C)OC(=O)c1ccc(NS(=O)(=O)c2ccc3[nH]c(=O)[nH]c3c2)cc1 (stereo not drawn)	12	-15	1	1	39*	49*	17*
COc1cc(C(=O)Nc2nnc(S(=O)(=O)N3CCCCCC3)s2)cc(OC)c1OC	-1	-12	1	-13	52*	53*	14*
O=C(O)c1cc(N=Cc2c(O)c3ccccc3oc2=O)ccc1O	x	17	-1	-10	38*	19	3
CCC(=O)Nc1ccc(S(=O)(=O)Nc2nccs2)cc1	1	-3	0	-4	5	x	x
Cc1cccc(N(CC(=O)NCc2ccc3c(c2)OCO3)C(=O)CCC(=O)Nc2ccccn2)c1	3	4	6	13	-10	x	x
O=C(CSc1nnc(-c2cnccn2)n1-c1ccccc1)c1ccc(F)cc1	x	x	x	x	0	x	x
O=C(CSCc1ccc(Cl)cc1)Nc1cccc(C(=O)Nc2ccccc2C(=O)O)c1	23	3	3	-16	76*	83*	43*
Cc1nn(-c2cccc(Cl)c2)c2c1C(c1ccncc1)C(C#N)=C(N)O2 (stereo not drawn)	0	3	1	8	36*	27	5.2*
CCN(CC)c1nc(N)c2c(N)n(-c3ccccc3C)c(=S)c(C#N)c2c1C#N	43	6	3	0	98*	93*	69*
CCCS(=O)(=O)c1c(S(=O)(=O)CCC)c2c(N)cccn2c1C(=O)c1ccc(F)cc1	12	18	6	5	45*	21	10*
Cc1cc(NS(=O)(=O)c2ccc(NC(=O)CCCOc3ccc(Cl)cc3)cc2)no1	13	20	10	-14	50*	34	10*
Cc1c(C(=O)NNC(=S)Nc2cccc(Cl)c2)nnn1-c1ccccc1	9	12	6	5	45*	44*	14*
O=C(CCc1c[nH]c2ccccc12)Nc1ccc(Nc2ccccc2)cc1	x	x	6	36	8	x	x
O=C(Nc1nnc(S(=O)(=O)N2CCCC2)s1)c1ccccc1Br	9	1	1	-4	9	x	x
Clc1ccc(CN2CCN(N=Cc3c4ccccc4cc4ccccc34)CC2)cc1	x	x	x	x	5	x	x
CC1CCc2c(sc(NC(=O)COC(=O)c3ccc(O)cc3)c2C#N)C1 (stereo not drawn)	21	-4	2	3	39*	37*	19*
CCOC(=O)N1CCN(C(=O)C[C@@H]2C(=O)N3CCCC4=C3[C@@]2(C(=O)OC)CCCC4)CC1	x	x	x	x	2	x	x
Cc1nonc1C1CCCN1C(=O)c1cc(COc2ccc(F)cc2F)on1 (stereo not drawn)	2	2	0	-22	-4	x	x
CC1(C(=O)NS(=O)(=O)c2cccc(F)c2)CCN1C(=O)c1ccccc1CCc1ccccc1 (stereo not drawn)	x	x	1	-25	52*	43*	11*
CN1CCN(S(=O)(=O)c2cccc(C(=O)Nc3sc4c(c3-c3nc5ccccc5[nH]3)CCCC4)c2)CC1	25	2	4	42	38*	29	20*
SMILES	core dimer inh	HCV NS3 hel inh	TAAR1 ag	TAAR1 antag	rCAG RNA binder	rCAG binder conf	DNA CAG counter
COc1cc([N+](=O)[O-])ccc1NC(=S)NNC(=O)c1ccc2c(c1)OCO2	-12	14	5	-11	64*	57*	16*
CCOC(=O)CNC(=O)CNC(=O)c1nn(-c2ccc(OC)c(OC)c2)c(=O)c2ccccc12	0	26	5	-5	1	x	x
COc1ccc(NC(=O)c2cc(-c3ccc(C)o3)nc3ccccc23)cc1OC	39	9	13	38	18	x	x
Cc1cc(N2CCCN(C)CC2)n2nc(C)nc2n1	x	x	x	x	-2	x	x
Cc1oc(-c2ccccc2)cc1C(=O)Nc1cccc(/C=C/C(=O)O)c1	x	28	4	13	47*	39*	9.0*
Cc1noc(NS(=O)(=O)c2ccc(NC(=O)C(CC(C)C)N3C(=O)c4ccccc4C3=O)cc2)c1C (stereo not drawn)	7	30	7	-31	63*	45*	15*
N#C/C(N=Nc1ccccc1O)=N\Nc1ccccc1O	-56	x	3	66*	57*	74*	29*
COc1ccccc1CCNC(=O)C(=O)NCC1OCCN1S(=O)(=O)c1ccc(Cl)cc1 (stereo not drawn)	5	13	36	7	4	x	x
CC(=O)c1ccc(NC(=O)C(C)OC(=O)c2ccc(NS(=O)(=O)c3ccc(F)c(F)c3)cc2)cc1 (stereo not drawn)	8	-16	3	12	53*	43*	17*
Cc1ccc(N2C(=O)C3Sc4[nH]c(=O)sc4C(c4ccccc4)C3C2=O)cc1 (stereo not drawn)	7	15	11	8	13	x	x
O=C(O)c1ccccc1NS(=O)(=O)c1ccc2ccccc2c1	5	0	-1	15	39*	28	6.1*
CCOC(=O)Cc1nc(N2CCN(C=O)CC2)c2c(C)c(C(=O)OCC)sc2n1	x	x	x	x	6	x	x
Cc1nc2sc(C(c3ccco3)N3CCN(c4ccccc4F)CC3)c(O)n2n1 (stereo not drawn)	-2	3	20	-2	-3	x	x
CC(=O)N(\C=C/C=C/C=C1\Sc2ccccc2C1=O)c1ccccc1	1	14	10	9	45*	14	11*
CC(=NN1CCN(Cc2ccccc2Cl)CC1)c1ccc(O)cc1	x	x	x	x	1	x	x
Cn1c(=O)c2cc(S(=O)(=O)N3CCN(CCO)CC3)ccc2n(C)c1=O	x	x	x	x	0	x	x
O=[N+]([O-])c1cccc(S(=O)(=O)Nc2nc3ccccc3nc2Nc2cccc(S(=O)(=O)N3CCCCC3)c2)c1	x	25	7	35	52*	95*	86*
COC(=O)[C@]12C[C@H](CC(=O)N3CCN(C(=O)C4CC4)CC3)C(=O)N(Cc3ccccc3)C1=C[C@H](C(C)C)O[C@@H]2C1CC1	x	x	0	4	1	x	x
O=C(CSc1nnc(-c2ccccc2F)n1C1CCCCC1)Nc1cc(C(=O)O)ccc1Cl	x	x	5	-13	38*	34	6.9*
O=C(Nc1cccc(C(F)(F)F)c1)Nc1ccc(N2CCCC2)c(S(=O)(=O)Nc2ccccc2Cl)c1	13	-19	4	41	46*	34	18*

Bioassay records deposited in PubChem BioAssay by The Scripps Research Institute Molecular Screening Center.
